PubChem BioAssay AID1235 (PCMD, 2008)
Screen size: about 62,000 compounds; about 50 (0.08%) were called active.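 The calls were made as follows: active = inhibition above 30% in each of the two pooled mixtures holding the compound, so the lower value exceeds 30%; inactive = the rest.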 Many of the other results were omitted from the sample, so actives are more common in it than they were.

experiment: alternative complement pathway inhibitors, primary screen, biochemical, ELISA, human serum, orthogonally pooled compounds (AID 1235); details: LPS-coated ELISA, C3 deposition, tested in compound mixtures, at 5 µM, stronger effect = higher value;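 also: 0% = serum in Mg-EGTA without compound and 100% = EDTA serum blank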
Summary of the method: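 Medium: diluted human serum in Mg2+-EGTA GVB++. Assay system: human serum complement alternative pathway, C3 deposition onto LPS. Also added: Plate-bound LPS. Technique: Anti-C3 ELISA, OD 450 nm. Measure: percent inhibition. Incubation: 1 h at 37 °C. Dosing: 5 µM each compound, pools of ten, 50 µM per pool.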

inhibition, inactive:
O=c1c2ccccc2nc(CSc2nnnn2-c2ccccc2)n1-c1ccccc1 16.5%, Cc1c(C(=O)N2CC(C)OC(C)C2)sc2nc(-c3ccccc3)cn12 (stereo not drawn) 11%, CCOc1cc2c(cc1OCC)C(C(=O)O)C(c1ccc(OC)c(O)c1)N(C)C2=O (stereo not drawn) 16.6%, CCOc1ccc(NC(=O)CC2NCCNC2=O)cc1 (stereo not drawn) 2.46%, O=C(OCc1cc2ccccc2[nH]c1=O)c1cccnc1 1.83%, CCNC(=O)N1CCNC(=O)C1CC(=O)Nc1ccc(C(=O)OCC)cc1 (stereo not drawn) -0.745%, COc1ccccc1-c1nnc(SCC(=O)Nc2ccccc2)o1 4.25%, O=C(CN1CCN(c2nc(-c3ccccc3)cs2)CC1)NCc1ccc2c(c1)OCO2 13.6%, CCn1cc(C(=O)NCc2ccc(OC)cc2OC)c(=O)c2ccc(C)nc21 -3.58%, CCN(CC)S(=O)(=O)c1ccc2nc(CSc3nnnn3-c3ccc(O)cc3)[nH]c2c1 -3.47%, Cc1cc(=O)n2nc(N3CCCC3C(=O)NCCCN3CC(C)CC(C)C3)sc2n1 (stereo not drawn) 20.4%, CCNS(=O)(=O)c1ccc(NC(=O)Nc2cccc(C(F)(F)F)c2)cc1 12.9%, Cc1cc(C)c(C#N)c(SCS(=O)c2ccc(C(C)(C)C)cc2)n1 (stereo not drawn) 4.51%, COC(=O)[C@H](C)NC(=O)Nc1ccc(OC(F)(F)F)cc1 4.04%, COCCN(CC(=O)Nc1ccccc1C)S(=O)(=O)c1ccc(S(=O)(=O)N2CCCC2)cc1 10.3%, COc1ccc(-n2nnc3c(=O)n(CC(=O)N4CCC(Cc5ccccc5)CC4)cnc32)cc1 21.3%, COc1ccccc1CNCc1cccs1 -3.09%, Cc1ccc(-c2nnn(CC(=O)N(CCO)C(C(=O)NC(C)(C)C)c3ccncc3)n2)cc1 (stereo not drawn) 9.36%, O=C(NCc1cccnc1)c1cn(-c2ccccc2)nc1-c1cccs1 0.865%, O=C(Cn1nc(Cc2cccnc2)c2ccccc2c1=O)NCC1COc2ccccc2O1 (stereo not drawn) 15.7%, COc1ccc(-c2nc(CS(=O)CC(=O)NCc3cccnc3)c(C)o2)cc1OC (stereo not drawn) 10.4%, Cc1nn(C(=O)c2ccoc2C)c(N)c1-c1ccccc1 10.4%, O=C(Cn1cnc2c(nnn2-c2ccccc2)c1=O)N1CCC(Cc2ccccc2)CC1 12.9%, Cc1ccc(-c2csc3nnc(SCC(=O)NCc4ccco4)n23)cc1 2.88%, c1ccc(-c2cc(-c3nnc4sc(-c5ccccn5)nn34)[nH]n2)cc1 8.74%, CCOC(=O)Cn1c(=O)oc2cc(S(=O)(=O)NCC3CCCO3)ccc21 (stereo not drawn) 15%, Cc1nc2ncnn2c(C)c1CCC(=O)N1CCN(C(=O)c2ccco2)CC1 1.46%, Cc1ccc(-c2nc(CS(=O)CC(=O)NC3CCCC3)c(C)o2)cc1 (stereo not drawn) 10.5%, CC1CCCN(C(=O)Cn2c(=O)oc3ccccc32)C1 (stereo not drawn) -0.77%, CN1C(C)(C)CC(NC(=O)CCC(=O)NC2CC(C)(C)N(C)C(C)(C)C2)CC1(C)C 9.95%, COC(=O)c1cc(Cl)c(NC(=O)c2ccco2)cc1OC 13%, CCOc1ccc(OCC)c(NC(=O)C2CCN(S(=O)(=O)c3c(C)noc3C)CC2)c1 4.52%, CCCCCCn1c(CN2CCCC(C)C2)nc2c1c(=O)n(C)c(=O)n2C (stereo not drawn) 8.35%, FC(F)(F)c1cccc(Nc2ncnc3ccccc23)c1 13.9%, Fc1ccccc1OCCSc1nc2ccccc2o1 -8.88%, CCCCn1c(SCc2ncc(-c3ccccc3)o2)nc2cc(S(N)(=O)=O)ccc21 20.9%, Cc1ccsc1C(C(=O)NC1CCCCC1)N(C(=O)Cc1cccs1)C1CC1 (stereo not drawn) -3.39%, COCCNC(=O)Cn1cc2c(n1)CCCCC2 3.37%, CC1CCc2c(sc(NC(=O)c3ccc(Cn4cc(Br)cn4)o3)c2C(N)=O)C1 (stereo not drawn) 8.16%, COc1ccc(CC(=O)Nc2c3c(nn2-c2cccc(Cl)c2)CS(=O)C3)cc1 (stereo not drawn) 11.2%, CCOC(=O)c1[nH]c2ccc(C)cc2c1N=C(C)N(C)C 10.8%, C[N+](C)(C)CCNC(=O)c1c(O)c2c([nH]c1=O)CCCC2 4.27%, O=C(CCOc1ccccc1)NCc1ccccc1 12.9%, Cc1cc(C)nc(NC(=O)C(C)N2C(=O)c3ccccc3C2=O)n1 (stereo not drawn) 4.23%, O=C(Cn1nc(C(F)(F)F)c2c1CCC2)NCc1ccc(F)cc1 -10.2%, O=C(C1CCN(CC2CCCCC2)CC1)N1CCCC1 4.05%, COC(=O)c1oc2ccc(Br)cc2c1NC(C)=O 11.8%, CC(C)(C)c1cc(CN2CCN(CCC#N)CC2)cc(C(C)(C)C)c1O -7.06%, CCCS(=O)(=O)N1CCCC(C(=O)N2CCN(c3ccccc3)CC2)C1 (stereo not drawn) 4.18%, COc1ccccc1CNC(=O)C1CCCN(S(=O)(=O)c2cccc3cccnc23)C1 (stereo not drawn) 5.61%, CCn1c(SCC(=O)Nc2nc3ccc(OC)cc3s2)nnc1-c1ccoc1C 4.77%, O=C1C2(c3ccccc3)CN(CCCO)CC1(c1ccccc1)CN(CCCO)C2 0.125%, CCCCCn1c(SCCC(C)C)nc2c1c(=O)[nH]c(=O)n2C 4.81%, CCOC(=O)c1cccc(NC(=O)CCc2c(C)nc3ncnn3c2C)c1 1.8%, Cc1ccc(Oc2ccc(N)cc2)cc1 -0.695%, CCOC(=O)c1oc2ccccc2c1NC(=O)c1cccs1 0.31%, Cc1nn(-c2ccccc2)c2c1C(=O)NC(=O)C(C)(C)C2 5.83%, CCc1c(C)nc2ncnn2c1N1CCC(C(=O)NCc2ccc3c(c2)OCO3)CC1 20.2%, CCOC(=O)C(CCOc1cccc(CC)c1)C(=O)OCC 9.83%, CC1(C)C(=O)C2(CCCCC2)C(=O)OC1c1cccs1 (stereo not drawn) 15.8%, CCCCCN(C(=O)NC(=O)Nc1ccccc1C)S(C)(=O)=O 18.8%, Clc1ccc(CSc2nnc([C@@H]3CCCN3)o2)cc1 13.7%, CC1(C)SC2c3ccccc3C(=O)N2[C@@H]1C(=O)NCc1ccco1 (stereo partly drawn) -5.49%, CCC1C(C#N)=C(SC)NC2=C1C(=O)CC(C)(C)C2 (stereo not drawn) 29.5%, CCCN1C2=C(C(=O)CCC2)C(c2ccc(O)c(Br)c2)C2=C1CCCC2=O 3.41%, COCCCNC(=O)CSc1nc2ccc(N3CCOCC3)cc2c(=O)n1CCc1ccccc1 22.2%, CC(C)(C)NC(=O)C(c1ccncc1)N(C(=O)CNC(=O)c1ccco1)c1ccc2c(c1)OCO2 (stereo not drawn) 4.9%, O=C(c1ccc(O)cc1)c1ccc(C(=O)O)c(C(=O)O)c1 -8.85%, CN(C)CC(O)COc1ccc(C(C)(C)c2ccc(OCC(O)CN(C)C)cc2)cc1 (stereo not drawn) 0.48%, O=C(Nc1ccc2c(c1)OCCO2)C1CCCN(c2ncccn2)C1 (stereo not drawn) 4.42%, C=C(C)Cn1c(N2CCCC2)nc2c1c(=O)[nH]c(=O)n2C 13.6%, CCOC(=O)C1CCN(C(=O)CSc2cc(=O)n(C)c3ccccc23)CC1 7.27%, COc1ccc(-c2[nH]nc3c2C(c2ccncc2)C(C#N)=C(N)O3)cc1 (stereo not drawn) 0.015%, S=C1SCN(CCN2CCOCC2)CN1Cc1ccccc1 16%, COC(=O)c1ccc(CN(c2ccccc2OC)S(=O)(=O)c2cccs2)o1 -0.725%, O=C1CC2(CCCCC2)Oc2ccc(OCC(=O)N3CCOCC3)cc21 9.94%, O=C(N1CCOCC1)N(Cc1ccccc1)c1ccccn1 -5.66%, CCOc1ccc(CNC(=O)C2CC(=O)N(C3CCCC3)C2)cc1OC (stereo not drawn) 18.4%
